Here are results for two compounds from ChEMBL document CHEMBL4020840, “Synthesis and Biological Evaluation of Selenium-Containing 4-Anilinoquinazoline Derivatives as Novel Antimitotic Agents” (J Med Chem, 2018).

Usually IC50 stands for the midpoint of a concentration-inhibition curve. The low end stands for higher potency, the high end for lower potency.

Experiment [1] deals with A549. The experiment is described as follows: Antitumor activity against human A549 cells xenografted in Balb/c mouse assessed as tumor growth inhibition at 30 mg/kg, ip treated once in 2 days for 10 days relative to control. The class given is functional. The settings on record: read-out: TGI. The gist of the method:
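Male BALB/c nude mice, 5 weeks old, 18−20 g. Right flank injected sc with 0.1 mL of 1 × 10⁷ cells/mL log-phase A549 in FBS-free DMEM. At ~100 mm³, randomised into groups of 5 and dosed ip every 2 days; vehicle controls got equal volume. Tumour volume (0.5 × length × width²) and body weight recorded every 2 days.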

In experiment [2] the test system is A549. The experiment is described as follows: Induction of apoptosis in human A549 cells assessed as early apoptotic cells at 4 nM after 24 hrs by Annexin V-FITC/propidium iodide staining based flow cytometry (reference value: 0.98%). In kind it is functional. Background: In flow cytometry, cells or beads pass a laser one at a time.
In experiment [3] the test system is A549. The experiment is described as follows: Induction of apoptosis in human A549 cells assessed as late apoptotic cells at 4 nM after 24 hrs by Annexin V-FITC/propidium iodide staining based flow cytometry (reference value: 0.08%). In kind it is functional.
Experiment [4] is described as follows: Antiproliferative activity against HLF after 48 hrs by MTT assay. The settings on record: Homo sapiens. In kind it is cell-based. The gist of the method: (§1)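 MTT assay: log-phase cells plated at 5 × 10³/well for 24 h, then exposed to a range of test concentrations for 48 h. MTT (5 mg/mL) added for 4 h, formazan dissolved in DMSO, absorbance read at 570 nm. IC50 is the concentration giving 50% growth inhibition, from dose-response curves; at least three independent experiments, mean ± SE.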
In general terms: Tetrazolium dyes change colour on reduction, which living cells bring about.

Experiment [5] has as its system A549. As to the kind of experiment: Induction of apoptosis in human A549 cells assessed as late apoptotic cells at 2 nM after 48 hrs by Annexin V-FITC/propidium iodide staining based flow cytometry (reference value: 0.03%). The class given is functional.
Experiment [6] has as its system RKO. As to the kind of experiment: Growth inhibition of human RKO cells after 48 hrs by MTT assay. The class given is functional, cell-based. An outline of the steps:
as §1

The test system of experiment [7] is A549. The experiment is described as follows: Growth inhibition of human A549 cells after 48 hrs by MTT assay. The class given is functional, cell-based. The settings on record: A549, 48 h.
The subject of experiment [8] is MDA-MB-231. The experiment is described as follows: Growth inhibition of human MDA-MB-231 cells after 48 hrs by MTT assay. The class given is functional, cell-based. The settings on record: MDA-MB-231, 48 h. The gist of the method: as §1
Experiment [9] concerns A549. The experiment is described as follows: Induction of apoptosis in human A549 cells assessed as necrotic cells at 4 nM after 24 hrs by Annexin V-FITC/propidium iodide staining based flow cytometry (reference value: 0.10%). The class given is functional.
Experiment [10] in a line: Selectivity index, ratio of IC50 for HLF to IC50 for human A549 cells. The gist of the method: (§2)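 MTT assay in normal cells and A549: seeding at 5 × 10³ cells/well for 24 h, 48 h compound exposure, then 5 mg/mL MTT for 4 h, DMSO solubilisation and absorbance at 570 nm. IC50 values came from dose–response curves of at least three independent experiments. Selectivity ratio = IC50 in normal cells / IC50 in A549.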

In experiment [11] the test system is MGC-803. The experiment is described as follows: Antiproliferative activity against human MGC803 cells after 48 hrs by MTT assay. The settings on record: MGC-803, 48 h. In kind it is functional, cell-based. The gist of the method:
as §1

Experiment [12] can be described thus: Selectivity index, ratio of IC50 for human LO2 cells to IC50 for human A549 cells. In kind it is functional. An outline of the steps: as §2
The subject of experiment [13] is LoVo. The experiment is described as follows: Growth inhibition of human LoVo cells after 48 hrs by MTT assay. The class given is functional, cell-based. An outline of the steps: as §1
Experiment [14] has as its system L02. As to the kind of experiment: Antiproliferative activity against human LO2 cells after 48 hrs by MTT assay. In kind it is cell-based. The settings on record: L02, 48 h. The gist of the method:
as §1

The test system of experiment [15] is MCF7. The experiment is described as follows: Antiproliferative activity against human MCF7 cells after 48 hrs by MTT assay. The class given is functional, cell-based. The settings on record: MCF7, 48 h. An outline of the steps: as §1
Experiment [16] concerns A549. As to the kind of experiment: Induction of apoptosis in human A549 cells assessed as early apoptotic cells at 4 nM after 48 hrs by Annexin V-FITC/propidium iodide staining based flow cytometry (reference value: 1.48%). The class given is functional.
The test system of experiment [17] is A549. As to the kind of experiment: Induction of apoptosis in human A549 cells assessed as live cells at 2 nM after 24 hrs by Annexin V-FITC/propidium iodide staining based flow cytometry (reference value: 98.84%). In kind it is functional.
Experiment [18] has as its system A549. As to the kind of experiment: Induction of apoptosis in human A549 cells assessed as late apoptotic cells at 4 nM after 48 hrs by Annexin V-FITC/propidium iodide staining based flow cytometry (reference value: 0.03%). The class given is functional.
A short description of experiment [19]: Resistance factor, ratio of IC50 for human A549/CDDP cells to IC50 for human A549 cells. In kind it is functional. The gist of the method: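 MTT assay: log-phase cells were seeded at 5 × 10³/well for 24 h, then exposed to a concentration series for 48 h. MTT (5 mg/mL) was added for 4 h, formazan was dissolved in DMSO, and A570 was read. IC50 values came from dose–response curves of at least three independent experiments. Resistance factor = IC50 in the resistant line / IC50 in the parental sensitive line.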

The subject of experiment [20] is A549. The experiment is described as follows: Induction of apoptosis in human A549 cells assessed as early apoptotic cells at 2 nM after 48 hrs by Annexin V-FITC/propidium iodide staining based flow cytometry (reference value: 1.48%). The class given is functional.
In experiment [21] the test system is A549. As to the kind of experiment: Induction of apoptosis in human A549 cells assessed as live cells at 4 nM after 48 hrs by Annexin V-FITC/propidium iodide staining based flow cytometry (reference value: 98.49%). In kind it is functional.
Experiment [22] has as its system BJ. As to the kind of experiment: Antiproliferative activity against human BJ cells after 48 hrs by MTT assay. In kind it is cell-based. An outline of the steps:
as §1

Experiment [23] relates to A549. The experiment is described as follows: Induction of apoptosis in human A549 cells assessed as live cells at 2 nM after 48 hrs by Annexin V-FITC/propidium iodide staining based flow cytometry (reference value: 98.49%). In kind it is functional.
Experiment [24] relates to HeLa. As to the kind of experiment: Antiproliferative activity against human HeLa cells after 48 hrs by MTT assay. In kind it is functional, cell-based. The gist of the method: as §1
The test system of experiment [25] is A549. The experiment is described as follows: Cell cycle arrest in human A549 cells assessed as accumulation at G2/M phase at 4 nM up to 24 hrs by propidium iodide staining based flow cytometry (reference value: 10.13%). The class given is functional. The gist of the method: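 A549 seeded in six-well plates at 3 × 10⁵ cells/well and treated for 12 or 24 h; vehicle 0.01% DMSO. Cells fixed overnight in ice-cold 70% ethanol, treated with RNase A at 37 °C for 30 min, then stained with PI at 4 °C for 30 min. About 10 000 events acquired by flow cytometry at 488 nm; three experiments.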

A short description of experiment [26]: Inhibition of porcine brain tubulin polymerization measured every 60 secs for 90 mins by DAPI staining based fluorescence assay. Also noted: species or system Sus scrofa. The gist of the method:
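Purified tubulin was tested in a kit assay. Final buffer: 80 mM PIPES sesquisodium (pH 6.9), 2.0 mM MgCl₂, 0.5 mM EGTA, 1 mM GTP, 10.2% glycerol. Compound (0.1–10 μM) was prewarmed at 37 °C for 1 min before tubulin was added. DAPI reporter fluorescence (ex 340 / em 410 nm) was read every 60 s for 90 min. Area under the curve gave percent inhibition versus control and the IC50.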

In experiment [27] the test system is A549. The experiment is described as follows: Induction of apoptosis in human A549 cells assessed as necrotic cells at 4 nM after 48 hrs by Annexin V-FITC/propidium iodide staining based flow cytometry relative to control. In kind it is functional.
Experiment [28] can be described thus: Growth inhibition of human HepG2/DOX cells after 48 hrs by MTT assay. The class given is functional, cell-based. An outline of the steps:
as §1

Experiment [29] deals with A549. As to the kind of experiment: Induction of apoptosis in human A549 cells assessed as late apoptotic cells at 2 nM after 24 hrs by Annexin V-FITC/propidium iodide staining based flow cytometry (reference value: 0.08%). The class given is functional.
The test system of experiment [30] is A549. As to the kind of experiment: Induction of apoptosis in human A549 cells assessed as live cells at 4 nM after 24 hrs by Annexin V-FITC/propidium iodide staining based flow cytometry (reference value: 98.84%). In kind it is functional.
For experiment [31], the system named is A549/CDDP. The experiment is described as follows: Growth inhibition of human A549/CDDP cells after 48 hrs by MTT assay. In kind it is functional, cell-based. The gist of the method: as §1
Experiment [32] deals with A549. The experiment is described as follows: Induction of apoptosis in human A549 cells assessed as necrotic cells at 2 nM after 24 hrs by Annexin V-FITC/propidium iodide staining based flow cytometry (reference value: 0.10%). In kind it is functional.
In experiment [33] the test system is HepG2. The experiment is described as follows: Growth inhibition of human HepG2 cells after 48 hrs by MTT assay. In kind it is functional, cell-based. The settings on record: HepG2, 48 h. The gist of the method:
as §1

Experiment [34] deals with HCT-116. As to the kind of experiment: Growth inhibition of human HCT116 cells after 48 hrs by MTT assay. In kind it is functional, cell-based. The settings on record: HCT-116, 48 h. An outline of the steps: as §1
Experiment [35] can be described thus: Selectivity index, ratio of IC50 for human BJ cells to IC50 for human A549 cells. In kind it is functional. The gist of the method:
as §2

Experiment [36] deals with A549. As to the kind of experiment: Induction of apoptosis in human A549 cells assessed as necrotic cells at 2 nM after 48 hrs by Annexin V-FITC/propidium iodide staining based flow cytometry relative to control. In kind it is functional.
Experiment [37] has as its system A549. As to the kind of experiment: Induction of apoptosis in human A549 cells assessed as early apoptotic cells at 2 nM after 24 hrs by Annexin V-FITC/propidium iodide staining based flow cytometry (reference value: 0.98%). The class given is functional.

`COc1ccc(/C=C\c2cc(OC)c(OC)c(OC)c2)cc1OP(=O)(O)O` [FOSBRETABULIN]: in experiment [1], the inhibition in vivo at 30 mg/kg turned out to be 56.6%.
As to `Cc1nc(N(C)c2ccc([Se]C#N)cc2)c2ccccc2n1`, the Activity is reported as 27.46% in [2]; 5.58% in experiment [3]; 5.78% in experiment [5]; 1.77% in [9]; 21.45% in experiment [16]; 82.96% in [17]. The Activity in experiment [18] came out at 29.41%; in [20] it was 17.56%; in experiment [21] it was 40.54%; in experiment [23], 74.73%; in experiment [25] it was 69.69%; in [27] it was 7.59%. Also, the Activity turned out to be 2.38% in experiment [29]; 64.96% in experiment [30]; 1.11% in [32]; 1.94% in [36]; 13.55% in [37]. Besides, the 50% inhibitory concentration (IC50) was found to be 41 nM in experiment [4]; 9 nM in [6]; 11 nM in experiment [7]; 20 nM in [8]; 12 nM in experiment [11]; 32 nM in experiment [13]. The IC50 in [14] stood at 37 nM; in [15] it was 19 nM; in experiment [22] it was 33 nM; in experiment [24], 9 nM; in experiment [26] it was 3120 nM; in experiment [28] it was 29 nM. The half-maximal inhibitory concentration (IC50) stood at 32 nM in experiment [31], 9 nM in experiment [33] and 15 nM in [34]. The “Ratio IC50” value in experiment [10] was 4.6; in experiment [12], 4.1; in [19], 3.56; in experiment [35], 3.7.
